Results on 25 compounds are retold here after ChEMBL document CHEMBL2157972, “Selenophene-containing inhibitors of type IIA bacterial topoisomerases” (J Med Chem, 2011).

The test system of data set [1] is Staphylococcus aureus. Nature of the data set: Antibacterial activity against methicillin-resistant Staphylococcus aureus ATCC 700699. In kind it is functional. An outline of the steps: (§1)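 Read-out is the minimum inhibitory concentration (MIC), reported in μg/mL, from standard antimicrobial susceptibility testing.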
Data set [2] concerns Staphylococcus aureus. Description: Antibacterial activity against methicillin-sensitive Staphylococcus aureus ATCC 29213. In kind it is functional. The method in brief: as §1
Data set [3] is described as follows: Cytotoxicity against […] CHO cell line after 72 hrs. In kind it is cell-based, Cricetulus griseus. Particulars: chinese hamster, CHO cells.
The target in another data set is DNA gyrase (Staphylococcus aureus, UniProt P0A0K8+P20831). Description: Inhibition of Staphylococcus aureus DNA gyrase by supercoiling assay. In kind it is protein-complex assay.
Data set [4] relates to Staphylococcus aureus. Nature of the data set: Antibacterial activity against fluoroquinolone resistant Staphylococcus aureus 3-FQR3M ATCC 700699 expressing GyrA Ser84Leu mutant and Glu409Lys mutant and GrlA Ser80Phe mutant. In kind it is functional. An outline of the steps: as §1
A short description of data set [5]: Cytotoxicity against human HepG2 cell line after 72 hrs. In kind it is cell-based. Particulars: HepG2 cells.
Data set [6] relates to Staphylococcus aureus. Nature of the data set: Antibacterial activity against fluoroquinolone resistant Staphylococcus aureus 2-FQR2M NY2746 expressing GyrA Ser84Leu mutant and GrlA Ser80Phe mutant. In kind it is functional. The method in brief:
as §1

Data set [7] relates to Staphylococcus aureus. Description: Antibacterial activity against fluoroquinolone resistant Staphylococcus aureus 5-FQR4M BSA678 expressing GyrA Ser84Leu and Ser85Pro mutant and GrlA Ser80Phe and Glu84Lys mutant. In kind it is functional. The method in brief:
as §1

Data set [8] can be described thus: Cytotoxicity against human HeLa cell line after 72 hrs. Particulars: HeLa cells. In kind it is cell-based.
For data set [9], the system named is Staphylococcus aureus. Description: Antibacterial activity against fluoroquinolone resistant Staphylococcus aureus 4-FQR3M BSA643 expressing GyrA Ser84Leu mutant and GrlA Ser80Tyr and Glu84Gly mutant. In kind it is functional. The method in brief: as §1
A short description of data set [10]: Inhibition of Staphylococcus aureus topoisomerase 4 by decatenation assay. An outline of the steps:
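Enzyme activity was measured by topoisomerase IV decatenation using S. aureus enzyme. Inhibition is reported as a concentration in μM.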

Data set [11] is described as follows: Cytotoxicity against human Hep2 cell line after 72 hrs. Particulars: HEp-2 cells. In kind it is cell-based. An outline of the steps: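 Human laryngeal epidermoid carcinoma Hep2 cells were exposed for 72 h.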
In data set [12] the test system is Staphylococcus aureus. Description: Antibacterial activity against fluoroquinolone resistant Staphylococcus aureus 1-FQR2M BK2384 expressing GyrA Ser84Leu mutant and GrlA Ser80Phe mutant. In kind it is functional. An outline of the steps: as §1

In brackets after ≈: the same amount, converted by molar mass.

Regarding `COC(=O)[C@H]1CN(CCSc2ccco2)CC[C@H]1CCC(=O)c1ccnc2ccc(OC)cc12`, the MIC against Staphylococcus aureus [1] was greater than 32 µg/mL.
Still for that read-out and setting: with `COC(=O)[C@H]1CN(CCSc2cccs2)CC[C@H]1CCC(=O)c1ccnc2ccc(OC)cc12` the figure was greater than 32 µg/mL; with `COC(=O)[C@H]1CN(CCSc2sccc2P(=O)(OC(C)C)OC(C)C)CC[C@H]1CCC(=O)c1ccnc2ccc(OC)cc12`, greater than 32 µg/mL.
On the same count and under the same terms, with `COC(=O)[C@H]1CN(CCSc2ccc[se]2)CC[C@H]1CCC(=O)c1ccnc2ccc(OC)cc12` the figure was greater than 32 µg/mL; with `COC(=O)[C@H]1CN(CCS(=O)(=O)c2ccc[se]2)CC[C@H]1CCC(=O)c1ccnc2ccc(OC)cc12`, greater than 32 µg/mL; with `COC(=O)[C@H]1CN(CCSc2ccc(C(F)F)[se]2)CC[C@H]1CCC(=O)c1ccnc2ccc(OC)cc12`, greater than 32 µg/mL.
As for `COC(=O)[C@H]1CN(CCSc2ccc(C#N)[se]2)CC[C@H]1CCC(=O)c1ccnc2ccc(OC)cc12`, the MIC in the data set on Staphylococcus aureus [1] is greater than 32 µg/mL.
Still for that read-out and setting: under `COC(=O)[C@H]1CN(CCC(=O)N2CCCCC2)CC[C@H]1CCC(=O)c1ccnc2ccc(OC)cc12` stands greater than 32 µg/mL.
As to `COc1ccc2nccc([C@H](O)CC[C@@H]3CCN(CCSc4ccc[se]4)C[C@@H]3C(=O)O)c2c1` (mixture of isomers), the MIC amounted to 0.5 µg/mL with Staphylococcus aureus [1]; 0.5 µg/mL against Staphylococcus aureus [2]; 0.5 µg/mL in the data set with Staphylococcus aureus [4]; 1 µg/mL against Staphylococcus aureus [6]; 2 µg/mL in the data set on Staphylococcus aureus [7]; 1 µg/mL against Staphylococcus aureus [9]. The compound also registered an MIC in the data set with Staphylococcus aureus [12] of 1 µg/mL. The CC50 at 72 h in data set [3], in data set [5], in [8] and in data set [11] was greater than 100 µM throughout. The values for the IC50 (on DNA gyrase; in [10]) were 0.7 µM and 69 µM, respectively.
As for `COc1ccc2nccc([C@@H](O)CC[C@@H]3CCN(CCSc4ccc[se]4)C[C@@H]3C(=O)O)c2c1` (mixture of isomers), the MIC in the data set with Staphylococcus aureus [1] stood at 0.25 µg/mL; in the data set on Staphylococcus aureus [2], 0.25 µg/mL; against Staphylococcus aureus [4], 0.25 µg/mL; against Staphylococcus aureus [6], 0.5 µg/mL; against Staphylococcus aureus [7], 1 µg/mL; in the data set with Staphylococcus aureus [9], 0.5 µg/mL. The compound also gave an MIC in the data set on Staphylococcus aureus [12] of 0.25 µg/mL. The CC50 at 72 h in [3], in data set [5], in data set [8] and in [11] was greater than 100 µM in each case. Further, the IC50 against DNA gyrase is 0.4 µM; in [10], 64 µM.
As for `COc1ccc2nccc([C@H](O)CC[C@@H]3CCN(CCS(=O)(=O)c4ccc[se]4)C[C@@H]3C(=O)O)c2c1` (mixture of isomers), the MIC with Staphylococcus aureus [1] and with Staphylococcus aureus [2] was greater than 64 µg/mL each time. Also, the CC50 at 72 h in data set [11] was greater than 100 µM.
For the compound `COc1ccc2nccc([C@@H](O)CC[C@@H]3CCN(CCS(=O)(=O)c4ccc[se]4)C[C@@H]3C(=O)O)c2c1` (mixture of isomers), the MIC in the data set on Staphylococcus aureus [1] and against Staphylococcus aureus [2] was greater than 64 µg/mL in each case. The compound further had an IC50 on DNA gyrase greater than 100 µM. The CC50 at 72 h in data set [11] is greater than 100 µM.
In the case of `COc1ccc2nccc([C@@H](O)CC[C@@H]3CCN(CCSc4ccc(C(F)F)[se]4)C[C@@H]3C(=O)O)c2c1` (mixture of isomers), the MIC against Staphylococcus aureus [1] was found to be 16 µg/mL; with Staphylococcus aureus [2], 32 µg/mL. The IC50 at DNA gyrase was 21.2 µM. This compound also returned a CC50 at 72 h in [11] of 39 µM.
With `COc1ccc2nccc([C@H](O)CC[C@@H]3CCN(CCSc4ccc(C=O)[se]4)C[C@@H]3C(=O)O)c2c1` (mixture of isomers), the MIC against Staphylococcus aureus [1] and in the data set on Staphylococcus aureus [2] was 16 µg/mL in each case. The IC50 against DNA gyrase was 8.9 µM. Further, in data set [11], the CC50 at 72 h is greater than 100 µM.
For `COc1ccc2nccc([C@H](O)CC[C@@H]3CCN(CCSc4ccc(C#N)[se]4)C[C@@H]3C(=O)O)c2c1` (mixture of isomers), the MIC against Staphylococcus aureus [1] and in the data set on Staphylococcus aureus [2] was greater than 64 µg/mL each time. For the same compound, the CC50 at 72 h in data set [11] was 65 µM.
Turning to `COc1ccc2nccc([C@@H](O)CC[C@@H]3CCN(CCSc4ccc(C#N)[se]4)C[C@@H]3C(=O)O)c2c1` (mixture of isomers), the MIC against Staphylococcus aureus [1] and against Staphylococcus aureus [2] was 32 µg/mL in each case. The same compound showed an IC50 against DNA gyrase of 36.6 µM. In [11], this compound had a CC50 at 72 h of 48 µM.
For the compound `COc1ccc2nccc(C(O)CC[C@@H]3CCN(CCSc4ccc(C(=O)O)[se]4)C[C@@H]3C(=O)O)c2c1` (mixture of isomers), the MIC with Staphylococcus aureus [1] and against Staphylococcus aureus [2] was greater than 64 µg/mL throughout. In addition, on DNA gyrase, the IC50 is greater than 100 µM. For the same compound, the CC50 at 72 h in data set [11] was greater than 100 µM.
As for `COc1ccc2nccc(C(O)CC[C@@H]3CCN(CCC(=O)N4CCCCC4)C[C@@H]3C(=O)O)c2c1` (mixture of isomers), the MIC in the data set on Staphylococcus aureus [1] and in the data set on Staphylococcus aureus [2] was 32 µg/mL throughout. The IC50 on DNA gyrase is 10.6 µM. Also, in data set [11], the CC50 at 72 h is greater than 100 µM.
In the case of `COc1ccc2nccc([C@H](O)CC[C@@H]3CCN(CCSc4sccc4P(=O)(OC(C)C)OC(C)C)C[C@@H]3C(=O)O)c2c1` (mixture of isomers), the MIC in the data set on Staphylococcus aureus [1] and in the data set on Staphylococcus aureus [2] was greater than 64 µg/mL throughout. In data set [11], it took 34 µM to reach half-maximal cytotoxicity (CC50 at 72 h).
For `COc1ccc2nccc([C@@H](O)CC[C@@H]3CCN(CCSc4sccc4P(=O)(OC(C)C)OC(C)C)C[C@@H]3C(=O)O)c2c1` (mixture of isomers), the MIC against Staphylococcus aureus [1] and in the data set on Staphylococcus aureus [2] was greater than 64 µg/mL each time. This compound also displayed an IC50 against DNA gyrase greater than 100 µM. For the same compound, the CC50 at 72 h in [11] is greater than 98 µM.
As for `COc1ccc2nccc([C@H](O)CC[C@@H]3CCN(CCSc4sccc4P(=O)(O)O)C[C@@H]3C(=O)O)c2c1` (mixture of isomers), the MIC against Staphylococcus aureus [1] and in the data set with Staphylococcus aureus [2] was greater than 64 µg/mL throughout. Moreover, on DNA gyrase, the IC50 is greater than 100 µM. The CC50 at 72 h in data set [11] is greater than 100 µM.
Regarding `COc1ccc2nccc([C@@H](O)CC[C@@H]3CCN(CCSc4sccc4P(=O)(O)O)C[C@@H]3C(=O)O)c2c1` (mixture of isomers), the MIC against Staphylococcus aureus [1] and against Staphylococcus aureus [2] was greater than 64 µg/mL each time. For the same compound, the CC50 at 72 h in [11] was greater than 94 µM.
In the case of `O=C(O)c1cn(C2CC2)c2cc(N3CCNCC3)c(F)cc2c1=O` [CIPROFLOXACIN], the MIC with Staphylococcus aureus [1] was 64 µg/mL (≈ 193 µM); with Staphylococcus aureus [2], 0.25 µg/mL (≈ 0.754 µM); against Staphylococcus aureus [4], 64 µg/mL (≈ 193 µM); in the data set on Staphylococcus aureus [6], 256 µg/mL (≈ 773 µM); with Staphylococcus aureus [7] it was 128 µg/mL (≈ 386 µM); in the data set on Staphylococcus aureus [9] it was 256 µg/mL (≈ 773 µM). The compound further had an MIC in the data set with Staphylococcus aureus [12] of 64 µg/mL (≈ 193 µM). For the same compound, the IC50 in [10] stood at 3 µM. Besides, the CC50 at 72 h in data set [11] was greater than 100 µM.
As to `CO/N=C1\CN(c2nc3c(cc2F)c(=O)c(C(=O)O)cn3C2CC2)CC1CN` (centres undefined) [GEMIFLOXACIN], the MIC in the data set with Staphylococcus aureus [1] came out at 4 µg/mL (≈ 10.3 µM); in the data set on Staphylococcus aureus [2], 0.03 µg/mL (≈ 0.077 µM); against Staphylococcus aureus [4], 4 µg/mL (≈ 10.3 µM); in the data set with Staphylococcus aureus [6] it was 32 µg/mL (≈ 82.2 µM); in the data set on Staphylococcus aureus [7], 64 µg/mL (≈ 164 µM); against Staphylococcus aureus [9] it was 32 µg/mL (≈ 82.2 µM). The MIC against Staphylococcus aureus [12] is 1 µg/mL (≈ 2.57 µM). Besides, the IC50 in data set [10] amounted to 0.4 µM.
As for `COc1c(N2C[C@@H]3CCCN[C@@H]3C2)c(F)cc2c(=O)c(C(=O)O)cn(C3CC3)c12` [MOXIFLOXACIN], the MIC with Staphylococcus aureus [1] was 4 µg/mL (≈ 9.96 µM); in the data set on Staphylococcus aureus [2], 0.06 µg/mL (≈ 0.149 µM); against Staphylococcus aureus [4], 4 µg/mL (≈ 9.96 µM); against Staphylococcus aureus [6] it was 8 µg/mL (≈ 19.9 µM); in the data set on Staphylococcus aureus [7], greater than 64 µg/mL; against Staphylococcus aureus [9], 16 µg/mL (≈ 39.9 µM). The compound also returned an MIC in the data set with Staphylococcus aureus [12] of 1 µg/mL (≈ 2.49 µM). For the same compound, in data set [10], inhibition was half-maximal at 1 µM (IC50). Besides, the CC50 at 72 h in [11] is greater than 100 µM.

As a reminder, the MIC is the lowest concentration found to suppress growth. A word on the CC50: it is the concentration giving 50% cytotoxicity. A low value points to harm at low concentration. As usually defined, the IC50 is the concentration at which inhibition is half-maximal.
